23 molecules from ChEMBL document CHEMBL3232757, “Structure-activity relationships for withanolides as inducers of the cellular heat-shock response” (J Med Chem, 2014) can be followed below.

Active and inactive are the calls of the source. The rule behind the calls is not given here.

The term IC50 denotes the concentration that gives 50% inhibition. For orientation: inhibition means the relative decrease from the control value, in per cent.

A short description of experiment [1]: Cytotoxicity against human NCI-H929 cells after 3 days by Alamar blue assay. Format: functional, cell-based. The conditions noted are these: NCI-H929, 72 h. (In general: Alamar Blue is a resazurin reagent that responds to reducing activity.)
Experiment [2] in a line: Cytotoxicity against human CHP100 cells assessed as inhibition of cell survival after 24 hrs by MTT assay. Type of experiment: functional, cell-based. The conditions noted are these: CHP100, 24 h. Background: Formazan colour is commonly taken as a measure of viable cells.
Experiment [3] addresses Heat shock 70 kDa protein 6 (Homo sapiens) (UniProt P17066). The experiment is described as follows: Induction of […] (unknown origin)-mediated heat shock response expressed in human 293T cells coexpressing GFP assessed as heat shock index after overnight incubation by luciferase reporter gene assay relative to control. Format: cell-based. The method, boiled down:
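293T cells transduced with a lentiviral EGFP–firefly luciferase fusion under HSP70B′ promoter elements, enriched by heat shock (42 °C, 1 h) plus FACS, then reverse-sorted to remove constitutive expressers. Cells in DMEM/10% FBS were seeded at 20 000/well and given serial dilutions next day, quadruplicate wells, overnight. Read by Steady-Glo luminescence. Index = [Log2(treated/control)]/concentration (μM) at maximal response.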
In general terms: Reporter assays use an easily measured gene product as a stand-in for the process of interest.

The nature of experiment [4]: Cytotoxicity against human CHP100 cells assessed as inhibition of cell survival at 4 uM after 24 hrs by MTT assay relative to control. Conditions: CHP100, 24 h. Format: functional.
The test system of experiment [5] is Mus musculus. The experiment is described as follows: Induction of heat shock activity in mouse assessed as upregulation of HSP72 protein level in spleen at 25 mg/kg, sc after 18 hrs by immunoblotting analysis. Format: functional, organism-based. The arrangement: dose 25 mg/kg. The method, boiled down:
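Mice were randomly assigned. Dosing was by subcutaneous injection, 25 mg/kg, in hydroxypropyl β-cyclodextrin 30% w/v with DMSO 10% v/v; vehicle controls got an equal volume; five mice per group. Spleens were taken about 18 h later, snap-frozen, pulverized and lysed in nonionic detergent buffer. 15 μg protein/lane went to SDS-PAGE and immunoblotting for HSP72. Band intensity was normalized to β-actin. Variance versus vehicle was compared by F test.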

Experiment [6] deals with Mus musculus. The experiment can be described thus: Induction of heat shock activity in mouse assessed as upregulation of HSP72 protein level in spleen at 40 mg/kg, sc after 18 hrs by immunoblotting analysis relative to control. Format: functional, organism-based. More on the design: dose 40 mg/kg. The method, boiled down:
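Mice given a single subcutaneous dose in cyclodextrin vehicle (hydroxypropyl β-cyclodextrin 30% w/v, DMSO 10% v/v). Controls received an equal volume of vehicle alone. Three mice per group at 40 mg/kg. Spleens harvested about 18 h after dosing, snap-frozen and lysed in nonionic detergent buffer. 15 μg protein/lane run on SDS-PAGE and immunoblotted for HSP72 and β-actin. HSP72 band intensity normalized to actin; Student's t test versus vehicle.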

Experiment [7] is filed under the species Mus musculus. The experiment is described as follows: Induction of heat shock protein-mediated heat shock response in mouse 3T3-Y9-B12 cells assessed as heat shock index after 24 hrs by fluorescence assay relative to control. Format: cell-based. The method, boiled down: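 Mouse 3T3-Y9-B12 heat-shock reporter cells seeded 20 000/well, left to adhere overnight, then exposed 24 h to compound at 1, 2, or 4 μM. After PBS wash, fluorescence read at excitation 485 nm and emission 530 nm. Heat-shock index calculated as [Log2(treated/control)]/concentration (μM).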

Chain of Heat shock 70 kDa protein 6 (Homo sapiens) (P17066 whole entry, the tested form may be a part): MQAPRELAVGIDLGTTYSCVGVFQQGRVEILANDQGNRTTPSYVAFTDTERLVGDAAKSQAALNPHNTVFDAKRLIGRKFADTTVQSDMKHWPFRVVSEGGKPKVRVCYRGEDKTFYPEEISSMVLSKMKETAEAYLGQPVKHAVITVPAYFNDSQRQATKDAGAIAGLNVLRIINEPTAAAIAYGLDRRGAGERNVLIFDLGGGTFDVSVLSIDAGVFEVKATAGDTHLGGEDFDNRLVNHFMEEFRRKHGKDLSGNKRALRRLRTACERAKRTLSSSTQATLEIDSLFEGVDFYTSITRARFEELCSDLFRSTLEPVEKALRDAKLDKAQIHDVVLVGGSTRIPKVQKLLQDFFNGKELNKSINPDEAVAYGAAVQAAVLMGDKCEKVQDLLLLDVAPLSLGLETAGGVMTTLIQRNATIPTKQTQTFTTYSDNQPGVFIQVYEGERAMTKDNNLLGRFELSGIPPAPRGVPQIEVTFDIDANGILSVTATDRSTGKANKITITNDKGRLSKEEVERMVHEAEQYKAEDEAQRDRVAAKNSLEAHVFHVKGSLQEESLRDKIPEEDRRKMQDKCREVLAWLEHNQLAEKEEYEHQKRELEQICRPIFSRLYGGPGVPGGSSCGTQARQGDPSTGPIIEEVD

Regarding `CC(=O)OCC1=C(C)C[C@H]([C@@H](C)[C@H]2CC[C@H]3[C@@H]4CC=C5C(OC(C)=O)C=CC(=O)[C@]5(C)[C@H]4CC[C@]23C)OC1=O` (single isomer, unassigned), the half-inhibitory concentration (IC50) in experiment [1] turned out to be 1630 nM; in experiment [2] it was 530 nM. The fold change (FC) in experiment [3] was 0.9. In experiment [4], the inhibition at 4 µM was above 80%.

For `CC(=O)OCC1=C(C)C[C@H]([C@@H](C)[C@H]2CC[C@H]3[C@@H]4C[C@H]5O[C@]56[C@H](OC(C)=O)C=CC(=O)[C@]6(C)[C@H]4CC[C@]23C)OC1=O`, the result with Mus musculus [5] and with Mus musculus [6] was Active.

As to `CC(=O)OCC1=C(C)C[C@H]([C@@H](C)[C@H]2CC[C@H]3[C@@H]4C[C@H]5O[C@]56[C@@H](O)[C@@H](OS(=O)(=O)O)CC(=O)[C@]6(C)[C@H]4CC[C@]23C)OC1=O`, the values for the IC50 in experiment [1] and in experiment [2] were 1120 nM and 730 nM, respectively. Further, the fold change (FC) in experiment [3] is 0.36. Moreover, in experiment [4], the inhibition at 4 µM is above 80%.

Regarding `CC(=O)O[C@H]1C=CC(=O)[C@]2(C)[C@H]3CC[C@]4(C)[C@@H]([C@H](C)[C@H]5CC(C)=C(C)C(=O)O5)CC[C@H]4[C@@H]3C[C@H]3O[C@]132`, the IC50 in experiment [1] was 430 nM; in experiment [2], 760 nM. Moreover, the fold change (FC) in experiment [3] was 1.53. In experiment [4], the inhibition at 4 µM is above 80%.

Consider `CC(=O)OCC1=C(C)C[C@H]([C@@H](C)[C@H]2CC[C@H]3[C@@H]4C[C@H]5O[C@]56C(=O)C=CC(=O)[C@]6(C)[C@H]4CC[C@]23C)OC1=O`, for which the IC50 in experiment [1] came to 460 nM; in experiment [2] it was 390 nM. For the same molecule, the fold change (FC) in experiment [3] amounted to 0.92. For the same molecule, the inhibition at 4 µM in experiment [4] was above 80%.

In the case of `CC(=O)O[C@@H]1C=CC(=O)[C@]2(C)[C@H]3CC[C@]4(C)[C@@H]([C@H](C)[C@H]5CC(C)=C(CO)C(=O)O5)CC[C@H]4[C@@H]3C[C@H]3O[C@]132`, the figures for the IC50 in experiment [1] and in experiment [2] were 250 nM and 830 nM, respectively. In addition, in experiment [3], the fold change (FC) came out at 1.64. Besides, in experiment [4], the inhibition at 4 µM was above 80%.

Regarding `CC1=C(C)C(=O)O[C@@H]([C@@H](C)[C@H]2CC[C@H]3[C@@H]4C[C@H]5O[C@]56[C@@H](O)C=CC(=O)[C@]6(C)[C@H]4CC[C@]23C)C1`, the figures for the concentration for half-maximal inhibition (IC50) in experiment [1] and in experiment [2] were 880 nM and 640 nM, respectively. For the same molecule, the fold change (FC) in experiment [3] was 0.52. Besides, the inhibition at 4 µM in experiment [4] was above 80%.

For the molecule `CC1=C(CO)C(=O)O[C@@H]([C@@H](C)[C@H]2CC[C@H]3[C@@H]4C[C@H]5O[C@]56[C@@H](O)[C@@H](N=[N+]=[N-])CC(=O)[C@]6(C)[C@H]4CC[C@]23C)C1`, the half-inhibitory concentration (IC50) in experiment [1] turned out to be 1650 nM; in experiment [2], 810 nM. In experiment [3], the fold change (FC) worked out at 0. The inhibition at 4 µM in experiment [4] was above 80%.

`CC(=O)OCC1=C(C)C[C@H]([C@@H](C)[C@H]2CC[C@H]3[C@@H]4C[C@H]5O[C@]56[C@@H](OC(C)=O)C=CC(=O)[C@]6(C)[C@H]4C[C@@H](OC(C)=O)[C@]23C)OC1=O` had an IC50 in experiment [1] of 180 nM. In addition, in experiment [2], the half-inhibitory concentration (IC50) was 280 nM. Also, in experiment [3], the Activity entry is “Dose-dependent effect” and the fold change (FC) was 3.31. For the same molecule, in experiment [4], the inhibition at 4 µM was above 80%.

Regarding `CC(=O)OCC1=C(C)C[C@H]([C@@H](C)[C@H]2CC[C@H]3[C@@H]4C[C@H]5O[C@]56[C@@H](OC(C)=O)[C@@H](OS(=O)(=O)O)CC(=O)[C@]6(C)[C@H]4CC[C@]23C)OC1=O`, the concentration for half-maximal inhibition (IC50) worked out at 1040 nM in experiment [1] and 390 nM in experiment [2]. In addition, the fold change (FC) in experiment [3] was found to be 0.78. Besides, the inhibition at 4 µM in experiment [4] is above 80%.

On to `CC1=C(CO)C(=O)O[C@@H]([C@@H](C)[C@H]2CC[C@H]3[C@@H]4C[C@H]5O[C@]56[C@@H](O)C=CC(=O)[C@]6(C)[C@H]4CC[C@]23C)C1` [WITHAFERIN A], for which the half-inhibitory concentration (IC50) stood at 250 nM in experiment [1] and 970 nM in experiment [2]. In addition, the fold change (FC) turned out to be 2.1 in the experiment listed under Mus musculus [7] and 1.35 in experiment [3]. For the same molecule, the Activity entry in experiment [3] was “Dose-dependent effect”. Further, the inhibition at 4 µM in experiment [4] was above 80%. For the same molecule, the outcome with Mus musculus [5] was inactive.

For `CC(=O)OCC1=C(C)C[C@H]([C@@H](C)[C@H]2CC[C@H]3[C@@H]4C[C@H]5O[C@]56[C@@H](O)C=CC(=O)[C@]6(C)[C@H]4CC[C@]23C)OC1=O`, the IC50 stood at 250 nM in experiment [1] and 230 nM in experiment [2]. Further, in experiment [3], the Activity result is “Dose-dependent effect”. Further, in experiment [3], the fold change (FC) worked out at 3.81. In addition, in experiment [4], the inhibition at 4 µM is above 80%.

For `CC1=C(CO)C(=O)O[C@@H]([C@@H](C)[C@H]2CC[C@H]3[C@@H]4C[C@H]5O[C@]56[C@@H](O)[C@H](n5ccc(=O)[nH]c5=O)CC(=O)[C@]6(C)[C@H]4CC[C@]23C)C1`, the IC50 in experiment [1] turned out to be 540 nM; in experiment [2], 960 nM. Moreover, the fold change (FC) in experiment [3] was determined as 0.59. In experiment [4], the inhibition at 4 µM was above 80%.

For `CC1=C(CO)C(=O)O[C@@H]([C@@H](C)[C@H]2CC[C@H]3[C@@H]4C[C@H]5O[C@]56[C@H](O)C=CC(=O)[C@]6(C)[C@H]4CC[C@]23C)C1`, the IC50 stood at 280 nM in experiment [1] and 930 nM in experiment [2]. Further, the fold change (FC) in experiment [3] was 1.68. The inhibition at 4 µM in experiment [4] is above 80%.

In experiment [1], `CC1=C(C)C(=O)O[C@@H]([C@](C)(O)[C@H]2CC[C@H]3[C@@H]4[C@@H]5O[C@@H]5[C@@]5(O)CC=CC(=O)[C@]5(C)[C@H]4CC[C@]23C)C1` [WITHANOLIDE A] returned an IC50 above 10000 nM. Also, in experiment [3], the fold change (FC) stood at 0.

For `CC1=C(COS(=O)(=O)O)C(=O)O[C@@H]([C@@H](C)[C@H]2CC[C@H]3[C@@H]4C[C@H]5O[C@]56[C@@H](OS(=O)(=O)O)C=CC(=O)[C@]6(C)[C@H]4CC[C@]23C)C1`, the 50% inhibitory concentration (IC50) in experiment [1] was above 10000 nM. Further, the fold change (FC) in experiment [3] turned out to be 0.

`CC1=C(CO)C(=O)OC([C@@H](C)C2CCC3C4C(CC[C@@]32C)[C@@]2(C)C(=O)C=CC[C@]2(O)[C@H]2O[C@@H]42)C1` (stereo not given in full) registered an IC50 in experiment [1] above 10000 nM. Also, the fold change (FC) in experiment [3] is 0.

`CC1=C(CO)C(=O)O[C@@H]([C@@H](C)[C@H]2CC[C@H]3[C@@H]4C[C@H]5O[C@]56C(=O)C=CC(=O)[C@]6(C)[C@H]4CC[C@]23C)C1` showed an IC50 in experiment [1] of 1160 nM. Further, the fold change (FC) in experiment [3] is 0.79.

With `CC1=C(CO)C(=O)O[C@@H]([C@@H](C)[C@H]2CC[C@H]3[C@@H]4C[C@H]5O[C@]56[C@@H](O)[C@@H](n5cnc7c(N)ncnc75)CC(=O)[C@]6(C)[C@H]4CC[C@]23C)C1`, it took 610 nM to reach half-maximal inhibition in experiment [1] (IC50). Also, the fold change (FC) in experiment [3] worked out at 0.

Turning to `CC(=O)OCC1=C(C)C[C@H]([C@@H](C)[C@H]2CC[C@H]3[C@@H]4C[C@H]5O[C@]56[C@H](O)C=CC(=O)[C@]6(C)[C@H]4CC[C@]23C)OC1=O`, the 50% inhibitory concentration (IC50) in experiment [1] was 50 nM; in experiment [2], 220 nM. In addition, the fold change (FC) was determined as 4.7 in the experiment listed under Mus musculus [7] and 3.69 in experiment [3]. In addition, the Activity entry in experiment [3] was “Dose-dependent effect”. In experiment [4], the inhibition at 4 µM was above 80%.

For `CC(=O)O[C@H]1C=CC(=O)[C@]2(C)[C@H]3CC[C@]4(C)[C@@H]([C@H](C)[C@H]5CC(C)=C(CO)C(=O)O5)CC[C@H]4[C@@H]3C[C@H]3O[C@]132`, the IC50 in experiment [1] came to 250 nM; in experiment [2] it was 780 nM. In addition, in experiment [3], the fold change (FC) is 1.73. In experiment [4], the inhibition at 4 µM was above 80%.

Regarding `CC(=O)OCC1=C(C)C[C@H]([C@@H](C)[C@H]2C[C@@H](OC(C)=O)[C@H]3[C@@H]4C[C@H]5O[C@]56[C@@H](OC(C)=O)C=CC(=O)[C@]6(C)[C@H]4CC[C@@]32C)OC1=O`, the figures for the half-inhibitory concentration (IC50) in experiment [1] and in experiment [2] were 240 nM and 310 nM, respectively. Besides, the fold change (FC) in experiment [3] is 1.65. In experiment [4], the inhibition at 4 µM was above 80%.

On to `CC1=C(COS(=O)(=O)O)C(=O)O[C@@H]([C@@H](C)[C@H]2CC[C@H]3[C@@H]4C[C@H]5O[C@]56[C@@H](O)C=CC(=O)[C@]6(C)[C@H]4CC[C@]23C)C1`, for which the 50% inhibitory concentration (IC50) in experiment [1] was 3320 nM. Besides, the fold change (FC) in experiment [3] came out at 0.2.
